# Data taken from ChEMBL document CHEMBL1926573, “Synthesis, antiproliferative activity and genotoxicity of novel anthracene-containing aminophosphonates and a new anthracene-derived Schiff base” (Bioorg Med Chem, 2012).
# The source made the active and inactive calls. The calls are words filed in the database; no cut-off is given here.
# How the values were obtained:
# Bone marrow cell [1] = experiment: Induction of mitosis in ICR mouse bone marrow cells assessed as mitotic index at 10 mg/kg, ip after 48 hrs; assay type: functional; conditions: route intraperitoneal
# How it was run: (§1)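 ICR mice (male and female, 20 ± 1.5 g; 4 males + 4 females per treated group, 10 per control group) given compound ip at 10 or 100 mg/kg; mitomycin C 3.5 mg/kg positive control, 0.9% saline negative control. Colchicine 0.4 mg/kg ip 1 h before femoral marrow harvest at 24 or 48 h. Cells put in 0.075 M KCl (37 °C, 20 min), fixed in methanol–acetic acid 3:1, stained with Giemsa. ≥50 metaphases scored per animal. Mitotic index counted in 1500 cells per animal. Group mean ± SEM, Student's t-test.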
# Bone marrow cell [2] = experiment: Induction of mitosis in ICR mouse bone marrow cells assessed as mitotic index at 10 mg/kg, ip after 24 hrs; assay type: functional; conditions: route intraperitoneal; how it was run: as §1
# 647-V = experiment: Cytotoxicity against human 647V cells after 24 hrs by MTT assay; assay type: functional, cell-based
# How it was run: (§2)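 Human tumor lines were grown in RPMI 1640 (MCF-7, HBL-100) or high-glucose DMEM (others) with 10% FCS at 37.5 °C and 5% CO2. Cells were seeded at 1×10^4/well, allowed to adhere 24 h, then exposed 24 h to 1–0.0681 mg/ml (1.47-fold dilutions) from DMSO stock diluted in PBS, with DMSO ≤1%. Doxorubicin was the reference. MTT-formazan was read at 580 nm. IC50 by non-linear regression; mean ± SD of three experiments.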
# Bone marrow cell [3] = experiment: Antiproliferative activity in ICR mouse bone marrow cells assessed as inhibition of cell division at 10 to 100 mg/kg, ip measured after 48 hrs; assay type: functional, organism-based; how it was run: as §1
# Bone marrow cell [4] = experiment: Induction of clastogenic effect in ICR mouse bone marrow cells assessed as chromosomal aberration at 100 mg/kg, ip after 48 hrs; assay type: functional; conditions: route intraperitoneal; how it was run: as §1
# HeLa = experiment: Cytotoxicity against human HeLa cells after 24 hrs by MTT assay; assay type: functional, cell-based; how it was run: as §2
# MDA-MB-231 = experiment: Cytotoxicity against human MDA-MB-231 cells after 24 hrs by MTT assay; assay type: functional, cell-based; conditions: MDA-MB-231, 24 h; how it was run: as §2
# Bone marrow cell [5] = experiment: Induction of mitosis in ICR mouse bone marrow cells assessed as mitotic index at 100 mg/kg, ip after 24 hrs; assay type: functional; conditions: route intraperitoneal; how it was run: as §1
# Bone marrow cell [6] = experiment: Induction of mitosis in ICR mouse bone marrow cells assessed as mitotic index at 100 mg/kg, ip after 48 hrs; assay type: functional; conditions: route intraperitoneal; how it was run: as §1
# MCF7 = experiment: Cytotoxicity against human MCF7 cells after 24 hrs by MTT assay; assay type: functional, cell-based; conditions: MCF7, 24 h; how it was run: as §2
# HepG2 = experiment: Cytotoxicity against human HepG2 cells after 24 hrs by MTT assay; assay type: functional, cell-based; conditions: HepG2, 24 h; how it was run: as §2
# Bone marrow cell [7] = experiment: Induction of clastogenic effect in ICR mouse bone marrow cells assessed as chromosomal aberration at 100 mg/kg, ip after 24 hrs; assay type: functional; conditions: route intraperitoneal; how it was run: as §1
# Bone marrow cell [8] = experiment: Induction of clastogenic effect in ICR mouse bone marrow cells assessed as chromosomal aberration at 10 mg/kg, ip after 48 hrs; assay type: functional; conditions: route intraperitoneal; how it was run: as §1
# Bone marrow cell [9] = experiment: Induction of clastogenic effect in ICR mouse bone marrow cells assessed as chromosomal aberration at 10 mg/kg, ip after 24 hrs; assay type: functional; conditions: route intraperitoneal; how it was run: as §1
# HBL-100 [10] = experiment: Cytotoxicity against human HBL100 cells after 24 hrs by MTT assay; assay type: functional, cell-based; conditions: HBL-100, 24 h; how it was run: as §2
# HT-29 = experiment: Cytotoxicity against human HT-29 cells after 24 hrs by MTT assay; assay type: functional, cell-based; conditions: HT-29, 24 h; how it was run: as §2
# Bone marrow cell [11] = experiment: Induction of clastogenic effect in ICR mouse bone marrow cells assessed as chromosomal breaks and fragmentation at 10 to 100 mg/kg, ip; assay type: functional; conditions: dose mg/kg 10-100; route intraperitoneal; how it was run: as §1
# [12] = Drug uptake in cytoplasm of human HBL100 cells at non-toxic concentration after 24 hrs by fluorescent microscopic analysis; assay type: ADME, cell-based; conditions: hbl-100, 24 h
# How it was run: (§3)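 HBL-100 cells were seeded at 1×10^5/ml on diagnostic slides, adhered overnight (37.5 °C, 5% CO2), and exposed 24 h to non-toxic concentrations. Intrinsic anthracene fluorescence was imaged by fluorescence microscopy to locate subcellular distribution.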
# Bone marrow cell [13] = experiment: Induction of clastogenic effect in ICR mouse bone marrow cells assessed as rearrangement in centromere to centromeric fusion at 10 to 100 mg/kg, ip; assay type: functional; conditions: dose mg/kg 10-100; route intraperitoneal; how it was run: as §1
# Bone marrow cell [14] = experiment: Induction of mitosis in ICR mouse bone marrow cells assessed as mitotic index at 3.5 mg/kg, ip after 24 hrs; assay type: functional; conditions: route intraperitoneal; how it was run: as §1
# Bone marrow cell [15] = experiment: Induction of clastogenic effect in ICR mouse bone marrow cells assessed as chromosomal aberration at 3.5 mg/kg, ip after 48 hrs; assay type: functional; conditions: route intraperitoneal; how it was run: as §1
# Bone marrow cell [16] = experiment: Induction of clastogenic effect in ICR mouse bone marrow cells assessed as rearrangement in centromere to centromeric fusion at 3.5 mg/kg, ip after 24 hrs; assay type: functional; conditions: route intraperitoneal; how it was run: as §1
# Bone marrow cell [17] = experiment: Induction of clastogenic effect in ICR mouse bone marrow cells assessed as chromosomal breaks and fragmentation at 3.5 mg/kg, ip after 24 hrs; assay type: functional; conditions: route intraperitoneal; how it was run: as §1
# Bone marrow cell [18] = experiment: Induction of mitosis in ICR mouse bone marrow cells assessed as mitotic index at 3.5 mg/kg, ip after 48 hrs; assay type: functional; conditions: route intraperitoneal; how it was run: as §1
# Bone marrow cell [19] = experiment: Induction of clastogenic effect in ICR mouse bone marrow cells assessed as chromosomal aberration at 3.5 mg/kg, ip after 24 hrs; assay type: functional; conditions: route intraperitoneal; how it was run: as §1
# [20] = Drug uptake in nuclear membrane of human HBL100 cells at non-toxic concentration after 24 hrs by fluorescent microscopic analysis; assay type: ADME, cell membranes; conditions: hbl-100, 24 h; how it was run: as §3
# [21] = Drug uptake in nuclei of human HBL100 cells at non-toxic concentration after 24 hrs by fluorescent microscopic analysis; assay type: ADME, cell-based, Nucleus; conditions: hbl-100, 24 h; how it was run: as §3
# HBL-100 [22] = experiment: Ratio of Doxorubicin IC50 to compound IC50 for human HBL100 cells after 24 hrs by MTT assay; assay type: functional
Compound,Activity (Bone marrow cell [1]),Activity (Bone marrow cell [2]),IC50 (647-V) [µg/mL],Activity (Bone marrow cell [4]) [%],IC50 (HeLa) [µg/mL],IC50 (MDA-MB-231) [µg/mL],Activity (Bone marrow cell [5]),Activity (Bone marrow cell [6]),IC50 (MCF7) [µg/mL],IC50 (HepG2) [µg/mL],Activity (Bone marrow cell [7]) [%],Activity (Bone marrow cell [8]) [%],Activity (Bone marrow cell [9]) [%],IC50 (HBL-100 [10]) [µg/mL],IC50 (HT-29) [µg/mL],also measured
C(=N\Cc1ccco1)/c1c2ccccc2cc2ccccc12,10.2 ‰,11.3 ‰,80,5.5,360,450,12.4 ‰,15.2 ‰,260,120,5.5,4.43,4.75,460,200,Activity (Bone marrow cell [3]): inactive
COP(=O)(OC)C(Nc1ccc(C)cc1)c1c2ccccc2cc2ccccc12 (configuration not stated),15.6 ‰,12.6 ‰,600,6,> 2000,880,12 ‰,14.1 ‰,450,830,5.5,4.75,4,20,> 2000,Activity (Bone marrow cell [3]): inactive
Cc1ccc(/N=C/c2c3ccccc3cc3ccccc23)cc1,8.45 ‰,12.6 ‰,130,6.5,170,120,10.7 ‰,11.7 ‰,450,180,6.57,5,5.25,310,80,Activity (Bone marrow cell [11]): 35.6%; Drug uptake [12]: Active; Activity (Bone marrow cell [13]): 62.17%
CO[C@@]12[C@H](COC(N)=O)C3=C(C(=O)C(C)=C(N)C3=O)N1C[C@@H]1N[C@@H]12 [MITOMYCIN],,,,,,,,,,,,,,,,Activity (Bone marrow cell [14]): 5.49 ‰; Activity (Bone marrow cell [15]): 15.8%; Activity (Bone marrow cell [16]): 24.9%; Activity (Bone marrow cell [17]): 75.1%; Activity (Bone marrow cell [18]): 7.29 ‰; Activity (Bone marrow cell [19]): 30.5%
CCOP(=O)(OCC)C(Nc1ccc(C)cc1)c1c2ccccc2cc2ccccc12 (configuration not stated),11.9 ‰,13.4 ‰,> 2000,8,1940,> 2000,16.1 ‰,11.8 ‰,> 2000,> 2000,8.5,6,4.75,730,> 2000,Drug uptake [20]: Active; Drug uptake [21]: Active
COc1cccc2c1C(=O)c1c(O)c3c(c(O)c1C2=O)C[C@@](O)(C(=O)CO)C[C@@H]3O[C@H]1C[C@H](N)[C@H](O)[C@H](C)O1.Cl [DOXORUBICIN HYDROCHLORIDE],,,< 68,,< 68,< 68,,,< 68,< 68,,,,140,580,
CCOP(=O)(OCC)C(NCc1ccco1)c1c2ccccc2cc2ccccc12 (configuration not stated),10.1 ‰,15.1 ‰,70,,120,70,,,100,110,,4.75,6.25,70,110,Ratio IC50 (HBL-100 [22]): 2
